The values below come from ChEMBL document CHEMBL2331324, “Synthesis and biological evaluation of guanidino analogues of roscovitine” (Eur J Med Chem, 2013).

In experiment [1] the target is Angiopoietin-1 receptor (Homo sapiens) (UniProt Q02763). In words: Inhibition of recombinant TIE2 (unknown origin) assessed as residual activity using [gamma-33P]ATP as substrate at 1 uM. An outline of the steps: (§1)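 Kinase panel screen with each compound at 1 µM, in duplicate. Reactions were started with [γ-33P]ATP (800 cpm/pmol) at 5, 20 or 50 µM, chosen per enzyme to be at or below its ATP Km. Reactions were stopped with phosphoric acid and spotted onto P81 filters. Results are given as residual kinase activity.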

Experiment [2] has as its target Interleukin-1 receptor-associated kinase 1 (Homo sapiens) (UniProt P51617). In words: Inhibition of recombinant IRAK1 (unknown origin) assessed as residual activity using [gamma-33P]ATP as substrate at 1 uM. In a few lines: (§2)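 Recombinant kinase panel screened at 1 µM in duplicate. Reactions started with [γ-33P]ATP (800 cpm/pmol) at 5, 20 or 50 µM, chosen to sit at or below each enzyme's ATP Km. Stopped with phosphoric acid and spotted onto P81 filters. Result given as residual kinase activity.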

The target in experiment [3] is Phosphorylase kinase (Homo sapiens) (UniProt P15735+P46020+P46019+Q93100+Q16816). In words: Inhibition of recombinant PHK (unknown origin) assessed as residual activity using [gamma-33P]ATP as substrate at 1 uM. The experiment is classed as protein-complex assay. An outline of the steps:
(§3)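 Selectivity panel run under previously published conditions. Screened at 1 μM in duplicate. Reactions started with [γ-33P]ATP (800 cpm/pmol) at 5, 20 or 50 μM, chosen to be at or below each enzyme's ATP Km. Stopped with phosphoric acid, spotted onto P81 filters. Result expressed as residual kinase activity.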

Experiment [4] addresses MAP kinase-interacting serine/threonine-protein kinase 1 (Homo sapiens) (UniProt Q9BUB5). In words: Inhibition of recombinant MNK1 (unknown origin) assessed as residual activity using [gamma-33P]ATP as substrate at 1 uM. An outline of the steps:
as §3

Experiment [5] addresses Tyrosine-protein kinase Lck (Homo sapiens) (UniProt P06239). In words: Inhibition of recombinant LCK (unknown origin) assessed as residual activity using [gamma-33P]ATP as substrate at 1 uM. In a few lines:
as §3

For experiment [6], the target named is Mitogen-activated protein kinase 11 (Homo sapiens) (UniProt Q15759). In words: Inhibition of recombinant p38 MAPKbeta (unknown origin) assessed as residual activity using [gamma-33P]ATP as substrate at 1 uM. In a few lines: as §1
Mitogen-activated protein kinase 11 (Homo sapiens), sequence (Q15759 whole entry): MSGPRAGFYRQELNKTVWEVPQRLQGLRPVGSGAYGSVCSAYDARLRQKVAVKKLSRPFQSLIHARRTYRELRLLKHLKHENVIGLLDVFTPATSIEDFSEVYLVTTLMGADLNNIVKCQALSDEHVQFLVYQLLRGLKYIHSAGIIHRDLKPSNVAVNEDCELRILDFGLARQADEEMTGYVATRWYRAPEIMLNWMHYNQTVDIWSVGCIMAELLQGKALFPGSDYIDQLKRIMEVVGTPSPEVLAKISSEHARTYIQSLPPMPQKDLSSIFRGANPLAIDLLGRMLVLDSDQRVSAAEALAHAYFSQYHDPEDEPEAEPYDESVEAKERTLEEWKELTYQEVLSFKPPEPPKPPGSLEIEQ
The target of experiment [7] is Aurora kinase A (Homo sapiens) (UniProt O14965). In words: Inhibition of recombinant AURA (unknown origin) assessed as residual activity using [gamma-33P]ATP as substrate at 1 uM. In a few lines:
as §2

Experiment [8] concerns the target Serine/threonine-protein kinase PAK 4 (Homo sapiens) (UniProt O96013). In words: Inhibition of recombinant PAK4 (unknown origin) assessed as residual activity using [gamma-33P]ATP as substrate at 1 uM. In a few lines:
as §3

Experiment [9] addresses Serine/threonine-protein kinase MARK1 (Homo sapiens) (UniProt Q9P0L2). In words: Inhibition of recombinant MARK1 (unknown origin) assessed as residual activity using [gamma-33P]ATP as substrate at 1 uM. An outline of the steps: as §3
The target of experiment [10] is Protein kinase C zeta type (Homo sapiens) (UniProt Q05513). In words: Inhibition of recombinant PKCzeta (unknown origin) assessed as residual activity using [gamma-33P]ATP as substrate at 1 uM. In a few lines: as §3
Protein kinase C zeta type (Homo sapiens), sequence (Q05513 whole entry): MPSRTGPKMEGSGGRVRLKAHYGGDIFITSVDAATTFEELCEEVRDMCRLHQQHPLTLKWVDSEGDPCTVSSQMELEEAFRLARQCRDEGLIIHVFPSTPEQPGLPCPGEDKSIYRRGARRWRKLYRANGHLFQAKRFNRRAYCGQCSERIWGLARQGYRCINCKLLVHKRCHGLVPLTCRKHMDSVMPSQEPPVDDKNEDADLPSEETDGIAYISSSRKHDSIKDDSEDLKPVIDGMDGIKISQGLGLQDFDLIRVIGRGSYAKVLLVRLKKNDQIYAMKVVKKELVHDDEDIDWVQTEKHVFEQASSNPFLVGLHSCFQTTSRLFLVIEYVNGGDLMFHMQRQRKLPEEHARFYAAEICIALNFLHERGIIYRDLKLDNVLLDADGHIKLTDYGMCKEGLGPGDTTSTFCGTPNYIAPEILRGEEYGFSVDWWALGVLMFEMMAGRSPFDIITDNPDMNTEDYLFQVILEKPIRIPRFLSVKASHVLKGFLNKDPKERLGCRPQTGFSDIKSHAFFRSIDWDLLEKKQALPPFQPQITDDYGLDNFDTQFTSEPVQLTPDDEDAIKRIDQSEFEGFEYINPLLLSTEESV
Experiment [11] addresses Ribosomal protein S6 kinase alpha-1 (Homo sapiens) (UniProt Q15418). In words: Inhibition of recombinant RSK1 (unknown origin) assessed as residual activity using [gamma-33P]ATP as substrate at 1 uM. In a few lines:
as §1

Experiment [12] concerns the target Mitogen-activated protein kinase 3 (Homo sapiens) (UniProt P27361). In words: Inhibition of recombinant ERK1 (unknown origin) assessed as residual activity using [gamma-33P]ATP as substrate at 1 uM. In a few lines:
as §2

The target of experiment [13] is Serine/threonine-protein kinase N2 (Homo sapiens) (UniProt Q16513). In words: Inhibition of recombinant PRK2 (unknown origin) assessed as residual activity using [gamma-33P]ATP as substrate at 1 uM. In a few lines: as §3
Serine/threonine-protein kinase N2 (Homo sapiens), sequence (Q16513 whole entry, looked up): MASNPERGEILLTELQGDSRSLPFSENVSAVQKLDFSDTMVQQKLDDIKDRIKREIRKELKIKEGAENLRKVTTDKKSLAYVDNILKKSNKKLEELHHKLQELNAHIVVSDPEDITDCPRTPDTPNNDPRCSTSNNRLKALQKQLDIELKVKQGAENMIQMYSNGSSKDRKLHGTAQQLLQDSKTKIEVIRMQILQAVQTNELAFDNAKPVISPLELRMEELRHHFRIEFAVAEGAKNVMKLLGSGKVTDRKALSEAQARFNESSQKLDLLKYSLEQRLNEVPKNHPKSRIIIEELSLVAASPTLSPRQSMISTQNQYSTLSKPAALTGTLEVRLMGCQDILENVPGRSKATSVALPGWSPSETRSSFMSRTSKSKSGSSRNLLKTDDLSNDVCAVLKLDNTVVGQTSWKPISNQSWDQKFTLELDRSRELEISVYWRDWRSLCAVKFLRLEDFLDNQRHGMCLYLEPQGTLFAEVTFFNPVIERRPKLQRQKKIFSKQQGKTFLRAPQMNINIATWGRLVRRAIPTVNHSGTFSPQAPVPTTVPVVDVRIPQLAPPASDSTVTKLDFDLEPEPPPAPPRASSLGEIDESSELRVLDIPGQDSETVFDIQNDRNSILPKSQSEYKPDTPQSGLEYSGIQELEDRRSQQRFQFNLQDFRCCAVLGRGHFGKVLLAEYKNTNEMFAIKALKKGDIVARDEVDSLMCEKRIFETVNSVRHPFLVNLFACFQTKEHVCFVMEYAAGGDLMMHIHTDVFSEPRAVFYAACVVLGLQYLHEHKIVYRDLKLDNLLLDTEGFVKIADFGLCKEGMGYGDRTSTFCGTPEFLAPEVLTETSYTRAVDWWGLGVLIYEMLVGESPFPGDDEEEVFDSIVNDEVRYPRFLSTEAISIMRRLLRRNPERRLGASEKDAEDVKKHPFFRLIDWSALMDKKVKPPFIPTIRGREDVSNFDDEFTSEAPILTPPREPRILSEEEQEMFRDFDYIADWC
Experiment [14] concerns the target MAP/microtubule affinity-regulating kinase 4 (Homo sapiens) (UniProt Q96L34). In words: Inhibition of recombinant MARK4 (unknown origin) assessed as residual activity using [gamma-33P]ATP as substrate at 1 uM. In a few lines:
as §3

Experiment [15] has as its target Cyclin-dependent kinase 1/cyclin B1 (Homo sapiens) (UniProt P06493+P14635). In words: Ratio of roscovitine IC50 to compound IC50 for recombinant CDK1/cyclin B (unknown origin). The experiment is classed as protein-complex assay.
Experiment [16] deals with Receptor tyrosine-protein kinase erbB-4 (Homo sapiens) (UniProt Q15303). In words: Inhibition of recombinant HER4 (unknown origin) assessed as residual activity using [gamma-33P]ATP as substrate at 1 uM. In a few lines: as §2
In experiment [17] the target is Dual specificity protein kinase TTK (Homo sapiens) (UniProt P33981). In words: Inhibition of recombinant TTK (unknown origin) assessed as residual activity using [gamma-33P]ATP as substrate at 1 uM. In a few lines: as §1
Dual specificity protein kinase TTK (Homo sapiens), sequence (P33981 whole entry): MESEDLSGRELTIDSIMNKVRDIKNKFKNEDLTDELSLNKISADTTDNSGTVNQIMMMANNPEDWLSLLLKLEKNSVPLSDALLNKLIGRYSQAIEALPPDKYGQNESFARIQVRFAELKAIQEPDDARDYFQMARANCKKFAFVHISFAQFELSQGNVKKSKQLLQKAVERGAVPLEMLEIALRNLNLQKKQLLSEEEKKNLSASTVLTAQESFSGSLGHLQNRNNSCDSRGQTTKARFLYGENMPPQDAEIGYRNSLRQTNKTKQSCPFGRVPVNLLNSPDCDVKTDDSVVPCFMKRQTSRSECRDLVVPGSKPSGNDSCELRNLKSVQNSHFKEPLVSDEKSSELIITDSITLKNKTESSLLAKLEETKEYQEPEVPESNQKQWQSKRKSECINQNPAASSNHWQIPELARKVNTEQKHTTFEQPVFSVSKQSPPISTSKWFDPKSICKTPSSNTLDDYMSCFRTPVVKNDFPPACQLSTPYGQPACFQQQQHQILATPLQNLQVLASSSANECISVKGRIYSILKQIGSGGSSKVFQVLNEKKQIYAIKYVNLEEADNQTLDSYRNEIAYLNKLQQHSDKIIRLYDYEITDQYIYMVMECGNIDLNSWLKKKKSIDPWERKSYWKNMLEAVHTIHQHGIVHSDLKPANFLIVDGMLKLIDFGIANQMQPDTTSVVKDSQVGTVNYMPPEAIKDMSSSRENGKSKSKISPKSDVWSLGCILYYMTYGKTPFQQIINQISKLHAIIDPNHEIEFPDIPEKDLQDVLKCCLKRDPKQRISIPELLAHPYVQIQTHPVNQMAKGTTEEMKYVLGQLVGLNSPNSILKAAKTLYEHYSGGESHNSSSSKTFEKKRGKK
Experiment [18] has as its target Receptor-interacting serine/threonine-protein kinase 2 (Homo sapiens) (UniProt O43353). In words: Inhibition of recombinant RIPK2 (unknown origin) assessed as residual activity using [gamma-33P]ATP as substrate at 1 uM. In a few lines:
as §3

The target in experiment [19] is RAC-alpha serine/threonine-protein kinase (Homo sapiens) (UniProt P31749). In words: Inhibition of recombinant PKB alpha (unknown origin) assessed as residual activity using [gamma-33P]ATP as substrate at 1 uM. An outline of the steps:
as §3

For the next experiment, the species on record is Homo sapiens. In words: Inhibition of recombinant CK1 (unknown origin) assessed as residual activity using [gamma-33P]ATP as substrate at 1 uM. An outline of the steps:
as §2

The target in experiment [20] is Calcium/calmodulin-dependent protein kinase kinase 2 (Homo sapiens) (UniProt Q96RR4). In words: Inhibition of recombinant CAMKKbeta (unknown origin) assessed as residual activity using [gamma-33P]ATP as substrate at 1 uM. An outline of the steps:
as §2

For experiment [21], the target named is Cyclin-dependent kinase 2/cyclin E1 (Homo sapiens) (UniProt P24864+P24941). In words: Ratio of roscovitine IC50 to compound IC50 for recombinant CDK2/cyclin E (unknown origin). In kind it is protein-complex assay.
The test system of another experiment is MCF7. In words: Ratio of roscovitine IC50 to compound IC50 for human MCF7 cells after 72 hrs by calcien AM dye based fluorescence analysis. The experiment is classed as functional.
Experiment [22] has as its target Protein kinase C alpha type (Homo sapiens) (UniProt P17252). In words: Inhibition of recombinant PKCalpha (unknown origin) assessed as residual activity using [gamma-33P]ATP as substrate at 1 uM. In a few lines: as §3
Experiment [23] concerns the target Proto-oncogene tyrosine-protein kinase Src (Homo sapiens) (UniProt P12931). In words: Inhibition of recombinant SRC (unknown origin) assessed as residual activity using [gamma-33P]ATP as substrate at 1 uM. An outline of the steps:
as §1

Ribosomal protein S6 kinase alpha-1 (Homo sapiens), sequence (Q15418 whole entry): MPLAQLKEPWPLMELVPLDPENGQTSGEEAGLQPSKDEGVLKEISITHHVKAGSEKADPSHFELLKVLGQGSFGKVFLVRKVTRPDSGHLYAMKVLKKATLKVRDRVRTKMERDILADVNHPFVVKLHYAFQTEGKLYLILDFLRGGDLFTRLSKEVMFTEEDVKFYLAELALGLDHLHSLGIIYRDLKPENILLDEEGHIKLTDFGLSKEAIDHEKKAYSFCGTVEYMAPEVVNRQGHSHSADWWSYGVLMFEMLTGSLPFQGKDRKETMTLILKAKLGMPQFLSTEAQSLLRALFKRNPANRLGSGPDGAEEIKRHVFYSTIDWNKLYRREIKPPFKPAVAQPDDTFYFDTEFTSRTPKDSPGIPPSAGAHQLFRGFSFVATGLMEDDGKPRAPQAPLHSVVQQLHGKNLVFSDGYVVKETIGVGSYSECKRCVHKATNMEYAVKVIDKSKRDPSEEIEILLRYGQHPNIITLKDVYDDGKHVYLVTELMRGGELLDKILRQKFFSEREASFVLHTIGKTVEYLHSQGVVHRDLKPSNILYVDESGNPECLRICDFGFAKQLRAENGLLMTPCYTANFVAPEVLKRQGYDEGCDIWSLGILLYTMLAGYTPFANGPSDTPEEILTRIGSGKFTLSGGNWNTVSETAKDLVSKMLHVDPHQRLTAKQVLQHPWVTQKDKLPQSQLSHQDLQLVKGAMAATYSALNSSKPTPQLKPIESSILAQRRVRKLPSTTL
Aurora kinase A (Homo sapiens), sequence (O14965 whole entry): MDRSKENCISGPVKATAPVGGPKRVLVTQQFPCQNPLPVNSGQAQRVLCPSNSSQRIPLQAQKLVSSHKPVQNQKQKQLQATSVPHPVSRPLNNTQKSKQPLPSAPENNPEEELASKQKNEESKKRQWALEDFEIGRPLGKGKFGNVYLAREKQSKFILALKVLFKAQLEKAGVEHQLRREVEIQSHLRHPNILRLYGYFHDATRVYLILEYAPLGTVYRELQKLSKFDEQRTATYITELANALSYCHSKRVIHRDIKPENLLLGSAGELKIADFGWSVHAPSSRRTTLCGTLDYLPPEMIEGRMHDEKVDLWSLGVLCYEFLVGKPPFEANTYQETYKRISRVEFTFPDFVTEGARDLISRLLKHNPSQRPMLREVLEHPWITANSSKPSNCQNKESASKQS
Tyrosine-protein kinase Lck (Homo sapiens), sequence (P06239 2-509 limits assumed): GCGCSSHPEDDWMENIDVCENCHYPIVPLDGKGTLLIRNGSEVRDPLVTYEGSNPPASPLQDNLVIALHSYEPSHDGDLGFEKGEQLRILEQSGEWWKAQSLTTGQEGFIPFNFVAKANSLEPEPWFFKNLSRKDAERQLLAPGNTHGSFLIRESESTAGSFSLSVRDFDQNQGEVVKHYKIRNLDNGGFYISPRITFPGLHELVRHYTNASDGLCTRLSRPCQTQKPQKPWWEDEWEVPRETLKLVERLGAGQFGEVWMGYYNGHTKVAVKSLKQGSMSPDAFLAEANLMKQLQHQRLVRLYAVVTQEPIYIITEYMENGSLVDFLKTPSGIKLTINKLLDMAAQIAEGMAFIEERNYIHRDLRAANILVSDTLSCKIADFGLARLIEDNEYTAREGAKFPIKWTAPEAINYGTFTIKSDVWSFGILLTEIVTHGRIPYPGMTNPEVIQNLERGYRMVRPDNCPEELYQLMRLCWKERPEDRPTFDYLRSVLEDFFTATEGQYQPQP
Mitogen-activated protein kinase 3 (Homo sapiens), sequence (P27361 whole entry): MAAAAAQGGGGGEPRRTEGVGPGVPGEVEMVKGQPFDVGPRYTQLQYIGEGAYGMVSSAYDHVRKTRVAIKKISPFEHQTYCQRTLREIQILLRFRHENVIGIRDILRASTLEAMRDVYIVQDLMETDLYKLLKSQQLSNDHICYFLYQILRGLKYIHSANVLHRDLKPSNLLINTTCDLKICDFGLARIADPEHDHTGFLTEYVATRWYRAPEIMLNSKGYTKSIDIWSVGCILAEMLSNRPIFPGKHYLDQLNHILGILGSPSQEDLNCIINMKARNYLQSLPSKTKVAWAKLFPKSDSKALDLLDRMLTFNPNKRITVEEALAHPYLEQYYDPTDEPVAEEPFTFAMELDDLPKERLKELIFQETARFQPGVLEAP

As to `CC[C@@H](CO)Nc1nc(NC(=N)N)c2ncn(C(C)C)c2n1`, the Activity in [1] turned out to be 40%; in [2] it was 17%; in experiment [3] it was 12%; in experiment [4], 178%; in experiment [5], 12%; in [6], 66%. Besides, the Activity came out at 30% in [7]; 12% in experiment [8]; 39% in experiment [9]; 61% in experiment [10]; 12% in experiment [11]; 28% in experiment [12]. Also, the Activity in experiment [13] stood at 84%; in experiment [14] it was 29%; in [16], 29%; in experiment [17], 32%; in [18], 76%; in experiment [19], 107%. For the same compound, the Activity turned out to be 21% in the experiment listed under Homo sapiens, 13% in experiment [20], 68% in experiment [22] and 6% in [23]. The figures for the Ratio IC50 (in experiment [15]; in [21]; with MCF7) were 2.7, 4.6 and more than 10, respectively.

Turning to `CC[C@H](CO)Nc1nc(NC(=N)N)c2ncn(C(C)C)c2n1`, the Activity in [1] was found to be 39%; in experiment [2], 26%; in experiment [3], 14%; in experiment [4] it was 173%; in experiment [5] it was 13%; in experiment [6], 64%. Also, the Activity in [7] came to 39%; in [8] it was 15%; in experiment [9] it was 31%; in experiment [10], 68%; in experiment [11] it was 18%; in [12] it was 50%. The Activity in experiment [13] is 85%; in experiment [14] it was 38%; in experiment [16] it was 27%; in [17] it was 40%; in [18], 72%; in [19] it was 99%. In addition, the Activity was determined as 15% in the experiment listed under Homo sapiens, 17% in experiment [20], 71% in [22] and 22% in experiment [23].
